ChEMBL document CHEMBL4477211, “Synthesis and Investigation of Tetrahydro-β-carboline Derivatives as Inhibitors of the Breast Cancer Resistance Protein (ABCG2)” (J Med Chem, 2016)

How the values were obtained:
[1] = molecular target: T1, Broad substrate specificity ATP-binding cassette transporter ABCG2 (Homo sapiens, UniProt Q9UNQ0); assay: Inhibition of human ABCG2 expressed in MDCK2 cells assessed as reduction in Hoechst 33342 efflux pre-incubated for 30 mins before Hoechst 33342 addition and measured for 120 mins by microplate reader analysis; type: cell-based
T1 sequence (Q9UNQ0 whole entry): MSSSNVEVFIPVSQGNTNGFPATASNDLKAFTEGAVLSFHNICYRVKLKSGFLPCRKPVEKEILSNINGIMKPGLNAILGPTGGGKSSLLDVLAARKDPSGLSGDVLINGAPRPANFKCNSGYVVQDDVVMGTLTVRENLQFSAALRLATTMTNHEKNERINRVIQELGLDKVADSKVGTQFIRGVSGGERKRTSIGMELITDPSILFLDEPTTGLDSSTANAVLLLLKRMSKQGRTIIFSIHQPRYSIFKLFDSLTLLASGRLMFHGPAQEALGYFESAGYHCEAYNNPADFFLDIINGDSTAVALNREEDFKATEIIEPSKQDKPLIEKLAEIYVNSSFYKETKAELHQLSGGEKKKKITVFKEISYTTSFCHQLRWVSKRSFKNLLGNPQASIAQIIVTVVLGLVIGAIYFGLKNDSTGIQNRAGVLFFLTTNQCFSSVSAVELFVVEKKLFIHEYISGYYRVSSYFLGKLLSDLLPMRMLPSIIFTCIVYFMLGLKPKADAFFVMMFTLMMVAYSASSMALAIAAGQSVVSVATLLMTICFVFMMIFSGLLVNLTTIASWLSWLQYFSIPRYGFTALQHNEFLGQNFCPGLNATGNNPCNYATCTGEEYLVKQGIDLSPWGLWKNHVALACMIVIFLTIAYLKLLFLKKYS
Procedure, shortened: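 Compound dilutions up to 10 µM (from 10 mM DMSO stocks) pre-incubated 30 min at 37 °C. Hoechst 33342 then added from 6 µM solution. Fluorescence (ex 355/em 460 nm) read each 60 s over 120 min.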

ABCB1 = ABCB1 (Homo sapiens, UniProt P08183); assay: Inhibition of ABCB1 in human A2780/ADR cells assessed as reduction in calcein AM efflux at 10 uM pre-incubated for 30 mins before calcein AM addition and measured for 60 mins by microplate reader analysis relative to control; type: cell-based; conditions: probe calcein AM
ABCB1, sequence (P08183 whole entry): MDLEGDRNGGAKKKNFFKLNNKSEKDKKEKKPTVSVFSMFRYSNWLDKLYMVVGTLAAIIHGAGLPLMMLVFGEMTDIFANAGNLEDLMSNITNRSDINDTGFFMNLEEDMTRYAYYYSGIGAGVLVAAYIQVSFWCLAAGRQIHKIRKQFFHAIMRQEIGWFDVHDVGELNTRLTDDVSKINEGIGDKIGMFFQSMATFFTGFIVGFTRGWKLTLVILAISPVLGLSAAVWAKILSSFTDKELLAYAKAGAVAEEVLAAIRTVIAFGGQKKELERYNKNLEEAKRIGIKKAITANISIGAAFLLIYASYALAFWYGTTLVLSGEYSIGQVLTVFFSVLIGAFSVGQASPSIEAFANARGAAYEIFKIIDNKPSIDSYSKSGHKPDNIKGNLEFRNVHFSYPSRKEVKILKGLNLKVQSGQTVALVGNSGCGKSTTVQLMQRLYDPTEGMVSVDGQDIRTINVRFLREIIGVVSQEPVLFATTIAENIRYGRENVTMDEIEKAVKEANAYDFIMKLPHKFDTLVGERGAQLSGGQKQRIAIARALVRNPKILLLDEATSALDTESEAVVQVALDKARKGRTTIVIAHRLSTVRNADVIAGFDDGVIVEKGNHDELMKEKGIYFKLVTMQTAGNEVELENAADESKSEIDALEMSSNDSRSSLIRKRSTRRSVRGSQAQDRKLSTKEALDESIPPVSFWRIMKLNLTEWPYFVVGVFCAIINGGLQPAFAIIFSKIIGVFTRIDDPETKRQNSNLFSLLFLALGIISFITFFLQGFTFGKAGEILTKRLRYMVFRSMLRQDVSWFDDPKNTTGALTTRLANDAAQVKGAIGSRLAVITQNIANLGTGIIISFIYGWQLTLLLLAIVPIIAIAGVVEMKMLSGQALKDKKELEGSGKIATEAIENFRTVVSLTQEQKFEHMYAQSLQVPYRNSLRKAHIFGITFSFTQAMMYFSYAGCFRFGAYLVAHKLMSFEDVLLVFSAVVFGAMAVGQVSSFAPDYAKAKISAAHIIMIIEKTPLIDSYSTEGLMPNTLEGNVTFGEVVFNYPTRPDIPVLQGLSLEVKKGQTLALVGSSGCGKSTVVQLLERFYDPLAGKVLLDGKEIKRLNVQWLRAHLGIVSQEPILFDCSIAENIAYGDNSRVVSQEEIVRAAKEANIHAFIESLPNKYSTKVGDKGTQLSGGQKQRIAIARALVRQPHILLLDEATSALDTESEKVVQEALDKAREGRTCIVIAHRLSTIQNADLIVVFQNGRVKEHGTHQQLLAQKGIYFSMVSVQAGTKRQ
Procedure, shortened: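 Compound at 10 µM pre-incubated 30 min at 37 °C. Calcein AM added from 3.125 µM solution. Fluorescence (ex 485/em 520 nm) read every 60 s for 60 min.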

[2] = molecular target: ATP-dependent translocase ABCB1 (Homo sapiens, UniProt P08183); assay: Inhibition of ABCB1 in human A2780/ADR cells assessed as reduction in calcein AM efflux pre-incubated for 30 mins before calcein AM addition and measured for 60 mins by microplate reader analysis relative to control; type: cell-based
ATP-dependent translocase ABCB1, sequence (P08183 whole entry): as above

[3] = Solubility in pH 7.4 Krebs-HEPES buffer at 10 uM after 2 hrs by UV-visible spectrophotometric analysis; type: physicochemical; conditions: pH 7.4, 2 h
Procedure, shortened: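 10 µM test solutions prepared from DMSO stocks as for the Hoechst 33342 assay, in Krebs-HEPES pH 7.4. Absorbance at an absorption peak maximum recorded every 120 s for 2 h at room temperature by UV/visible spectrophotometer.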

[4] = molecular target: T1, Broad substrate specificity ATP-binding cassette transporter ABCG2; assay: Inhibition of human ABCG2 expressed in MDCK2 cells assessed as reduction in pheophorbide A efflux pre-incubated for 30 mins before pheophorbide A addition and measured for 120 mins by flow cytometry
[5] = Cytotoxicity against MDCK2 cells expressing human ABCG2 assessed as reduction in cell viability after 72 hrs by MTT assay; type: ADME, cell-based, Canis lupus familiaris; conditions: dog, MDCK2 (MDCK-II) cells expressing human ABCG2
Procedure, shortened: (§1)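 MDCK II cells retrovirally transfected with human ABCG2-GFP cDNA, and wild-type MDCK II, in DMEM with 10% FBS. Seeded at 3 x 10^3 cells/well and attached 6 h at 37 °C, 5% CO2. Compounds up to 100 µM for 72 h. Controls were 10% DMSO and medium. MTT (5 mg/ml) added for 1 h, read at 570 nm minus 690 nm. Data normalised; GI50 from variable-slope sigmoidal fit.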

[6] = molecular target: T1, Broad substrate specificity ATP-binding cassette transporter ABCG2; assay: Inhibition of human ABCG2 expressed in baculovirus infected Sf9 cell membrane assessed as inhibition of vanadate sensitive ATPase activity at 1 uM after 20 mins by colorimetric method; conditions: sf9, 20 min
[7] = Cytotoxicity against wild-type MDCK2 cells assessed as reduction in cell viability after 72 hrs by MTT assay; type: cell-based, Canis lupus familiaris; conditions: dog, wild-type MDCK2 (MDCK-II) cells; procedure, shortened: as §1
[8] = molecular target: T1, Broad substrate specificity ATP-binding cassette transporter ABCG2; assay: Inhibition of human ABCG2 expressed in baculovirus infected Sf9 cell membrane assessed as inhibition of vanadate sensitive basal ATPase activity after 20 mins by colorimetric method
Procedure, shortened: (§2)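 Cholesterol-loaded membranes from Sf9 cells infected with baculovirus carrying human wild-type ABCG2; 10 µg protein per reaction. Buffer: 40 mM MOPS-Tris pH 7.0, 50 mM KCl, 2 mM DTT, 0.5 mM EGTA-Tris, 5 mM azide, 1 mM ouabain. Started with 3.3 mM MgATP, 20 min at 37 °C, stopped with SDS. Pi measured by molybdate/ascorbate colour at 880 nm against K2HPO4 standard.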

ABCG2 = molecular target: T2, ABCG2 (Homo sapiens, UniProt Q9UNQ0); assay: Ratio of IC50 for human ABCG2 expressed in baculovirus infected Sf9 cell membrane assessed as inhibition of vanadate sensitive quercetin-stimulated ATPase activity to IC50 for human ABCG2 expressed in baculovirus infected Sf9 cell membrane assessed as inhibition of vanadate sensitive basal ATPase activity; conditions: read-out: Ratio IC50
T2 sequence (Q9UNQ0 whole entry): T1 sequence (Q9UNQ0 whole entry)

[9] = molecular target: T1, Broad substrate specificity ATP-binding cassette transporter ABCG2; assay: Inhibition of human ABCG2 expressed in baculovirus infected Sf9 cell membrane assessed as inhibition of vanadate sensitive quercetin-stimulated ATPase activity after 20 mins by colorimetric method; procedure, shortened: as §2
[10] = molecular target: T1, Broad substrate specificity ATP-binding cassette transporter ABCG2; assay: Reversal of human ABCG2-mediated resistance to SN-38 in human ABCG2 expressed MDCK2 cells assessed as reduction in SN-38 GI50 after 72 hrs by MTT assay

SMILES | IC50 ([1]; read-out: IC50) [µM] | inhibition at 1 h, 10 µM (ABCB1) [%] | IC50 [2] [µM] | also measured
O=C(c1ccc(Cl)cc1)N1CCc2c([nH]c3ccccc23)C1c1ccc(Br)cc1 (stereo not drawn) | 1.78 | < 25 | – | –
COc1ccc(C2c3[nH]c4ccccc4c3CCN2C(=O)c2ccccc2)cc1OC (stereo not drawn) | 3.62 | > 25 | 7.33 | –
O=C(c1ccc(Cl)cc1)N1CCc2c([nH]c3ccccc23)C1c1ccc(F)c(F)c1 (stereo not drawn) | 1.26 | > 25 | 23.4 | –
COc1ccc(C(=O)N2CCc3c([nH]c4ccccc34)C2c2ccc(C(F)(F)F)cc2)cc1 (stereo not drawn) | 1.23 | < 25 | – | solubility [3]: Soluble
CCn1c2c(c3ccccc31)CCN(C(=O)c1ccccc1)C2c1ccccc1 (stereo not drawn) | 10.4 | > 25 | 9.23 | solubility [3]: Soluble
Cc1ccc(C2c3[nH]c4ccccc4c3CCN2C(=O)c2ccccc2)cc1 (stereo not drawn) | 1.43 | < 25 | – | –
O=C(c1ccccc1)N1CCc2c([nH]c3ccccc23)C1c1ccc(F)cc1 (stereo not drawn) | 1.89 | > 25 | 13.4 | –
Clc1ccc(C2c3[nH]c4ccccc4c3CCN2Cc2ccccc2)cc1Cl (stereo not drawn) | > 10 | < 25 | – | solubility [3]: Soluble
COc1cccc(C2c3[nH]c4ccccc4c3CCN2C(=O)c2ccccc2)c1 (stereo not drawn) | 1.92 | > 25 | 6.22 | –
O=C(c1cccc2ccccc12)N1CCc2c([nH]c3ccccc23)C1c1ccc(Cl)c(Cl)c1 (stereo not drawn) | 1.32 | < 25 | – | –
COc1ccc(C2c3[nH]c4ccccc4c3CCN2C(=O)c2ccccc2)cc1 (stereo not drawn) | 2.21 | > 25 | 12 | –
N#Cc1cccc(C2c3[nH]c4ccccc4c3CCN2C(=O)c2ccccc2)c1 (stereo not drawn) | 2 | > 25 | 6.55 | –
COc1ccc(C(=O)N2CCc3c([nH]c4ccccc34)C2c2cccc(Cl)c2)cc1 (stereo not drawn) | 0.883 | > 25 | 19.2 | –
COc1ccc(C(=O)N2CCc3c([nH]c4ccccc34)C2c2ccc(F)c(F)c2)cc1OC (stereo not drawn) | 1.1 | > 25 | 2.86 | –
COc1ccc(C(=O)N2CCc3c([nH]c4ccccc34)C2c2ccc(F)c(F)c2)cc1 (stereo not drawn) | 0.805 | > 25 | 8.24 | –
CC(=O)Nc1ccc(C2c3[nH]c4ccccc4c3CCN2C(=O)c2ccccc2)cc1 (stereo not drawn) | 7.82 | > 25 | 7.4 | solubility [3]: Soluble
O=C(c1ccc(Cl)cc1)N1CCc2c([nH]c3ccccc23)C1c1ccc(Cl)c(Cl)c1 (stereo not drawn) | 1.03 | < 25 | – | –
O=C(c1ccccc1)N1CCc2c([nH]c3ccccc23)C1c1cccc(Cl)c1 (stereo not drawn) | 0.869 | > 25 | 22.5 | IC50 ([4]; read-out: IC50): 0.811 µM
COc1ccc(C(=O)N2CCc3c([nH]c4ccccc34)C2c2cccc(OC)c2)cc1 (stereo not drawn) | 1.45 | > 25 | 3.38 | –
COc1ccc(C(=O)N2CCc3c([nH]c4ccccc34)C2c2ccc(Cl)c(Cl)c2)cc1OC (stereo not drawn) | 0.698 | > 25 | 14.3 | –
COc1ccc2c(c1)[nH]c1c(C)nccc12 [HARMINE] | – | – | – | GI50 at 72 h [5]: 2.42 µM; inhibition (INH) [6]: Not Active; GI50 at 72 h [7]: 2.3 µM
COc1cccc(C2NCCc3c2[nH]c2ccccc32)c1 (stereo not drawn) | – | < 25 | – | IC50 [4]: Not Active; IC50 [1]: Not Active
COc1ccc(C(=O)N2CCc3c([nH]c4ccccc34)C2c2ccccc2)cc1 (stereo not drawn) | 1.75 | > 25 | 9.55 | –
O=C(c1ccccc1)N1CCc2c([nH]c3ccccc23)C1c1ccccc1 (stereo not drawn) | 2.78 | > 25 | 7.94 | GI50 at 72 h [5]: 12.9 µM; IC50 [8]: 0.196 µM; solubility [3]: Soluble; selectivity ratio (ABCG2): 10.3; inhibition (INH) [6]: Active; IC50 [9]: 2.02 µM; GI50 at 72 h [7]: 12.4 µM; Activity [10]: Dose-dependent effect
O=C(c1ccccc1)N1CCc2c([nH]c3ccccc23)C1c1ccccc1F (stereo not drawn) | 4.49 | > 25 | 11.3 | –
c1ccc(C2NCCc3c2[nH]c2ccccc32)cc1 (stereo not drawn) | – | < 25 | – | IC50 [4]: Not Active; IC50 [1]: Not Active
c1ccc(CN2CCc3c([nH]c4ccccc34)C2c2ccccc2)cc1 (stereo not drawn) | > 10 | < 25 | – | solubility [3]: Soluble
CCn1c2c(c3ccccc31)CCN(C(=O)c1cccc(OC)c1)C2c1ccc(Cl)c(Cl)c1 (stereo not drawn) | > 10 | < 25 | – | solubility [3]: Soluble
CC(C)CC1c2[nH]c3ccccc3c2CCN1C(=O)c1ccccc1 (stereo not drawn) | 2.33 | > 25 | 12.9 | –
O=C(c1ccccc1)N1CCc2c([nH]c3ccccc23)C1c1ccc(F)c(F)c1 (stereo not drawn) | 1.1 | > 25 | 8.76 | IC50 ([4]; read-out: IC50): 1.8 µM
